Source: paper PMC10968941 (International Journal of Nanomedicine, 2024)

Tests used:
Caco-2 cells = assay: Caco-2 permeability assay; format: in vitro ADME, human; details: Caco-2 Transwell, apical to basolateral, RP-HPLC
In short: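 Caco-2 cells seeded at 1 × 10^5 cells/well on 0.4 µm Transwell membranes and grown to a monolayer checked by TEER. Medium replaced with HBSS before dosing.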

[1] = biological target: pepsin from porcine stomach mucosa (Sus scrofa, UniProt P00791); assay: Stability test in simulated gastric fluid; format: in vitro ADME; details: 37°C; for Degradation in simulated gastric fluid with pepsin: up to 120 min
pepsin from porcine stomach mucosa, sequence (P00791 60-385): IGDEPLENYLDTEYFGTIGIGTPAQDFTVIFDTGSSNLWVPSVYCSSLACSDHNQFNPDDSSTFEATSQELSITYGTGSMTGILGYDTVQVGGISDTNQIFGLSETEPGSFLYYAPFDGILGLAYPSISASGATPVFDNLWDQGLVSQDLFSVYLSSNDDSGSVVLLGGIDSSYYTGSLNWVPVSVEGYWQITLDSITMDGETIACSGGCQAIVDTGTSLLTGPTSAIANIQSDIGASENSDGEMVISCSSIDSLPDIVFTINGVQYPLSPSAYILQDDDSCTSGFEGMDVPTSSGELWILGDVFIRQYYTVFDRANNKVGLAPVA
In short: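 Simulated gastric fluid: 200 mg NaCl and 64 mg porcine pepsin in 100 mL water plus 0.7 mL HCl, pH 1.2. Peptide (10 mg/mL in 0.1 M ammonium bicarbonate, 0.1 mL) mixed with 0.9 mL SGF at 37°C. Sampled at 0, 5, 15, 30, 60 and 120 min; quenched with 0.2 M NaOH; analysed by RP-HPLC. PEG 200, 400, 1000 or 4000 tested at 0%, 20% and 40% in SGF.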

## CCCCCCCCCCCCCCCC(=O)N[C@@H](CCC(=O)NCCCC[C@H](NC(=O)[C@H](C)NC(=O)[C@H](C)NC(=O)[C@H](CCC(N)=O)NC(=O)CNC(=O)[C@H](CCC(=O)O)NC(=O)[C@H](CC(C)C)NC(=O)[C@H](Cc1ccc(O)cc1)NC(=O)[C@H](CO)NC(=O)[C@H](CO)NC(=O)[C@@H](NC(=O)[C@H](CC(=O)O)NC(=O)[C@H](CO)NC(=O)[C@@H](NC(=O)[C@H](Cc1ccccc1)NC(=O)[C@@H](NC(=O)CNC(=O)[C@H](CCC(=O)O)NC(=O)[C@H](C)NC(=O)[C@@H](N)Cc1cnc[nH]1)[C@@H](C)O)[C@@H](C)O)C(C)C)C(=O)N[C@@H](CCC(=O)O)C(=O)N[C@@H](Cc1ccccc1)C(=O)N[C@H](C(=O)N[C@@H](C)C(=O)N[C@@H](Cc1c[nH]c2ccccc12)C(=O)N[C@@H](CC(C)C)C(=O)N[C@H](C(=O)N[C@@H](CCCNC(=N)N)C(=O)NCC(=O)N[C@@H](CCCNC(=N)N)C(=O)NCC(=O)O)C(C)C)[C@@H](C)CC)C(=O)O [LG, liraglutide]
Caco-2 cells
  LG at the basolateral side after 2 h treatment: undetected
[1]; SGF pH 1.2 with pepsin
  Degradation in simulated gastric fluid with pepsin: rapid degradation
[1]; SGF pH 1.2 with pepsin, listed as free LG
  Degradation in simulated gastric fluid with pepsin: fully degraded
[1]; SGF pH 1.2 without pepsin
  Degradation in simulated gastric fluid in the absence of pepsin: degradation was not observed
[1]; formulation containing PEG 1000, SGF pH 1.2 with pepsin
  Time to entire degradation in simulated gastric fluid, LG with PEG 1000: ≤ 60 min
[1]; formulation containing PEG 4000, SGF pH 1.2 with pepsin
  Time to entire degradation in simulated gastric fluid, LG with PEG 4000: ≤ 60 min
